Key:
[1] = biological target: Proto-oncogene tyrosine-protein kinase ROS (Homo sapiens) (UniProt P08922); test: Inhibition of recombinant GST-tagged human ROS1 expressed in baculovirus expression system at 1 uM measured by select screen assay relative to control
Procedure, shortened: (§1)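 Single-concentration profiling at 1.0 µM in a 28-kinase SelectScreen panel; percent inhibition reported.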

[2] = biological target: RAF proto-oncogene serine/threonine-protein kinase (Homo sapiens) (UniProt P04049); test: Inhibition of recombinant GST-tagged human RAF1 expressed in baculovirus expression system at 1 uM measured by select screen assay relative to control; procedure, shortened: as §1
KM12 [3] = test: Induction of apoptosis in human KM12 cells assessed as late apoptotic cells at 62.5 nM measured after 48 hrs by AnnexinV-FITC/PI staining based flowcytometry assay relative to control; type: functional
Procedure, shortened: (§2)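 They were detached with trypsin, washed twice in PBS, and 10^5 cells were suspended in Annexin V binding buffer. Cells were stained with FITC-Annexin V and PI for 10 min at room temperature in the dark, diluted with PBS and analysed by flow cytometry.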

A549 = test: cells; details: Homo sapiens, A549, 72 h
[4] = biological target: T1, BDNF/NT-3 growth factors receptor (Homo sapiens, UniProt Q16620); test: Inhibition of N-terminal GST-tagged human TRKB (456 to 822 residues) expressed in baculovirus infected Sf21 cells using TK as substrate in presence of ATP measured after 40 mins by HTRF assay
Target sequence in this assay (Q16620 whole entry, the tested form may be a part): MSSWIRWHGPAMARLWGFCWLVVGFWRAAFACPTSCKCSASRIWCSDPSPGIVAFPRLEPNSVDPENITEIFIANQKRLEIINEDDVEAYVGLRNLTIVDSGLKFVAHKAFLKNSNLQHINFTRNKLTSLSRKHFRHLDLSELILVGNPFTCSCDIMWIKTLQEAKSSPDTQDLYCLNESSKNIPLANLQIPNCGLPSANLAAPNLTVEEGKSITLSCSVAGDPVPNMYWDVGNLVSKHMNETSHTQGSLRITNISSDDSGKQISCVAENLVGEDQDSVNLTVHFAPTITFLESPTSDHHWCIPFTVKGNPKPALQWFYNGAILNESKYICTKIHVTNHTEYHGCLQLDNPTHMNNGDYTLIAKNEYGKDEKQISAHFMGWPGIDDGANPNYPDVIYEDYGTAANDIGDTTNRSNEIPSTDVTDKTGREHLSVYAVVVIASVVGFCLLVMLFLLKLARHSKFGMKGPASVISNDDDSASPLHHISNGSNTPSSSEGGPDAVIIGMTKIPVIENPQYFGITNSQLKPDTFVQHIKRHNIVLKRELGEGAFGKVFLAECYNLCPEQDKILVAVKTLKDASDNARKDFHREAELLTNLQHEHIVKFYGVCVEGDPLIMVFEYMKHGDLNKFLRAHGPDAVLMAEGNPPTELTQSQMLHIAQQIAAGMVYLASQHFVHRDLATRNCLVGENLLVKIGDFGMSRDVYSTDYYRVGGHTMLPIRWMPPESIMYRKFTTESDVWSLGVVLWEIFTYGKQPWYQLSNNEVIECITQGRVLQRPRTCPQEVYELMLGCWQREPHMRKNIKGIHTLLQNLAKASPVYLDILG

[5] = biological target: High affinity nerve growth factor receptor (Homo sapiens, UniProt P04629); test: Inhibition of recombinant His-tagged human TRKA expressed in baculovirus expression system at 1 uM measured by select screen assay relative to control; procedure, shortened: as §1
KM12 [6] = test: Induction of apoptosis in human KM12 cells assessed as late apoptotic cells at 1000 nM measured after 48 hrs by AnnexinV-FITC/PI staining based flowcytometry assay relative to control; type: functional; procedure, shortened: as §2
KM12 [7] = test: Cell cycle arrest in human KM12 cells assessed as accumulation of cells at S phase at 125 nM measured after 48 hrs by AnnexinV-FITC/PI staining based flowcytometry method relative to control; type: functional
[8] = biological target: Maternal embryonic leucine zipper kinase (Homo sapiens) (UniProt Q14680); test: Inhibition of recombinant GST-tagged human MELK expressed in baculovirus expression system at 1 uM measured by select screen assay relative to control; procedure, shortened: as §1
[9] = biological target: T1, BDNF/NT-3 growth factors receptor; test: Inhibition of recombinant His-tagged human TRKB expressed in baculovirus expression system at 1 uM measured by select screen assay relative to control; procedure, shortened: as §1
Target sequence in this assay (Q16620 32-822 limits assumed): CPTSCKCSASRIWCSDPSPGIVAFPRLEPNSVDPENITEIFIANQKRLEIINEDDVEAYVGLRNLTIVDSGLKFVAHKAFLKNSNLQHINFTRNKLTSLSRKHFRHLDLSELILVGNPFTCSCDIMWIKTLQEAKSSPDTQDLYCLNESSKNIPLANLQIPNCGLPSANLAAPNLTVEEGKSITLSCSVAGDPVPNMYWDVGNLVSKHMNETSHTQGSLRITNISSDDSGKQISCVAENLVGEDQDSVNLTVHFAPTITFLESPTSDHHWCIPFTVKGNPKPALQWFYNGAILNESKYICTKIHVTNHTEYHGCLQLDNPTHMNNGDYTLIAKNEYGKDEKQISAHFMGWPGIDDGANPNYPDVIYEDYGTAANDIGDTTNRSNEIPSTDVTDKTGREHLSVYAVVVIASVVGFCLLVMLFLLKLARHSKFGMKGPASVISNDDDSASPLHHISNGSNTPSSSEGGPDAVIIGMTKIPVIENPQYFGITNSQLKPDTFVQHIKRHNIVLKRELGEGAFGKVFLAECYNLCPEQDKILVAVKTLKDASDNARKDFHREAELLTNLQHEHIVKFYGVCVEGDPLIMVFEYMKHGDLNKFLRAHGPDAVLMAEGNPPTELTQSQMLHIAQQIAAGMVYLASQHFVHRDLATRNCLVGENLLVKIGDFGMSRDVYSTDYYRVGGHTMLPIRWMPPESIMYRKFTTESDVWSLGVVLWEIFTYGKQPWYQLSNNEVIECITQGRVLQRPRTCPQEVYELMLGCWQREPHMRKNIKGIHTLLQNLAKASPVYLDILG

[10] = biological target: Serine/threonine-protein kinase pim-1 (Homo sapiens) (UniProt P11309); test: Inhibition of recombinant His-tagged full length human PIM1 expressed in baculovirus expression system at 1 uM measured by select screen assay relative to control; procedure, shortened: as §1
[11] = biological target: Serine/threonine-protein kinase PLK4 (Homo sapiens) (UniProt O00444); test: Inhibition of recombinant GST-tagged human PLK4 expressed in baculovirus expression system at 1 uM measured by select screen assay relative to control; procedure, shortened: as §1
KM12 [12] = test: Induction of apoptosis in human KM12 cells assessed as early apoptotic cells at 1000 nM measured after 48 hrs by AnnexinV-FITC/PI staining based flowcytometry assay relative to control; type: functional; procedure, shortened: as §2
CYP2C9 = CYP2C9 (Homo sapiens, UniProt P11712); test: Inhibition of CYP2C9 in human liver microsomes at 10 uM preincubated for 10 mins followed by addition of NADPH and measured after 15 mins by LC-MS/MS analysis; type: ADME; details: time 25 min
Procedure, shortened: (§3)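 Pooled human liver microsomes (0.253 mg/mL) with test compound at 10 µM and probe substrates: phenacetin (CYP1A2), diclofenac (CYP2C9), S-mephenytoin (CYP2C19), dextromethorphan (CYP2D6), midazolam (CYP3A4). 10 min preincubation at 37 °C, NADPH-regenerating system added, 15 min at 37 °C. Stopped with cold acetonitrile containing tolbutamide/labetalol internal standards, centrifuged, supernatant read by LC-MS/MS; % inhibition.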

KM12 [13] = test: Cell cycle arrest in human KM12 cells assessed as accumulation of cells at greater G1 phase at 1000 nM measured after 48 hrs by AnnexinV-FITC/PI staining based flowcytometry method relative to control; type: functional
KM12 [14] = test: cells; details: Homo sapiens, KM12, 72 h
[15] = Half life in Sprague dawley rat at 1 mg/kg, iv; type: ADME, organism-based; details: in vivo
Procedure, shortened: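 Blood was collected into heparin tubes at specified time points and centrifuged at once (4 °C, 4000 rpm, 20 min). Plasma levels were quantified by LC-MS/MS. Parameters came from noncompartmental analysis.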

CYP3A4 = CYP3A4 (Homo sapiens, UniProt P08684); test: Inhibition of CYP3A4 in human liver microsomes at 10 uM preincubated for 10 mins followed by addition of NADPH and measured after 15 mins by LC-MS/MS analysis; type: ADME; procedure, shortened: as §3
[16] = Clearance in human liver assessed as half life at 100 uM measured after 60 mins by LC-MS/MS analysis; type: ADME, Microsome; details: microsomes, 1 h
Procedure, shortened: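 Pooled human liver microsomes were diluted to 0.59 mg/mL (working solution) in 100 mM potassium phosphate buffer and pre-warmed at 37 °C. Compound was added from a 100 µM working solution, with NADPH cofactor prepared in 10 mM MgCl2. Incubation ran at 37 °C for 60 min. Aliquots were quenched at 5, 15, 30, 45 and 60 min. A control without NADPH was run in buffer. Samples were analysed by LC-MS/MS.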

[17] = biological target: Receptor-type tyrosine-protein kinase FLT3 (Homo sapiens) (UniProt P36888); test: Inhibition of recombinant His-tagged human FLT3 expressed in baculovirus expression system at 1 uM measured by select screen assay relative to control; procedure, shortened: as §1
KM12 [18] = test: Cell cycle arrest in human KM12 cells assessed as accumulation of cells at G2 phase at 1000 nM measured after 48 hrs by AnnexinV-FITC/PI staining based flowcytometry method relative to control; type: functional
[19] = biological target: Cyclin-dependent kinase 2 (Homo sapiens) (UniProt P24941); test: Inhibition of recombinant His-tagged human full length CDK2 expressed in baculovirus expression system at 1 uM measured by select screen assay relative to control; procedure, shortened: as §1
KM12 [20] = test: Induction of apoptosis in human KM12 cells assessed as necrotic cells at 125 nM measured after 48 hrs by AnnexinV-FITC/PI staining based flowcytometry assay relative to control; type: functional; procedure, shortened: as §2
[21] = Stability in human plasma assessed as compound remaining incubated for 30 mins by LC-MS/MS analysis; type: ADME, cell-free; details: read-out: Stability
Procedure, shortened: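 Pooled frozen human plasma thawed at 37 °C, centrifuged to remove clots, pH adjusted to 7.4 if required. Spiked to 2 µM final (from 100 µM dosing solution), in duplicate, incubated at 37 °C in a water bath. Sampled at 0, 10, 30, 60 and 120 min, quenched with acetonitrile stop solution containing internal standards, centrifuged, and supernatant analysed by LC-MS/MS for percent remaining.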

THLE-2 = test: cells; details: Homo sapiens, THLE-2, 72 h
[22] = MRT in Sprague dawley rat at 3 mg/kg, po; type: ADME, organism-based; details: in vivo
Procedure, shortened: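 Male-unspecified SD rats, n = 3 per group, single i.v. dose 1 mg/kg or oral 3 mg/kg. Blood drawn into heparin tubes at set times, centrifuged at 4 °C, plasma quantified by LC-MS/MS; noncompartmental parameters fitted.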

Serine/threonine-protein kinase pim-1 (Homo sapiens), sequence (P11309 whole entry, looked up): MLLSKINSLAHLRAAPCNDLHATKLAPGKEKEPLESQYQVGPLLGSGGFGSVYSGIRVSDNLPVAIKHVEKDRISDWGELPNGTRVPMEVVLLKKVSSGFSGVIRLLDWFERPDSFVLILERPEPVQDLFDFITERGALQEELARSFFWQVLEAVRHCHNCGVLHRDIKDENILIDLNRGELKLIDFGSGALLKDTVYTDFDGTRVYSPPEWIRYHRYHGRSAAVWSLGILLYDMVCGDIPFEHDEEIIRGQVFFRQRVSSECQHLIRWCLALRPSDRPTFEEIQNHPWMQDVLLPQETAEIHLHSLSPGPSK
Maternal embryonic leucine zipper kinase (Homo sapiens), sequence (Q14680 whole entry, looked up): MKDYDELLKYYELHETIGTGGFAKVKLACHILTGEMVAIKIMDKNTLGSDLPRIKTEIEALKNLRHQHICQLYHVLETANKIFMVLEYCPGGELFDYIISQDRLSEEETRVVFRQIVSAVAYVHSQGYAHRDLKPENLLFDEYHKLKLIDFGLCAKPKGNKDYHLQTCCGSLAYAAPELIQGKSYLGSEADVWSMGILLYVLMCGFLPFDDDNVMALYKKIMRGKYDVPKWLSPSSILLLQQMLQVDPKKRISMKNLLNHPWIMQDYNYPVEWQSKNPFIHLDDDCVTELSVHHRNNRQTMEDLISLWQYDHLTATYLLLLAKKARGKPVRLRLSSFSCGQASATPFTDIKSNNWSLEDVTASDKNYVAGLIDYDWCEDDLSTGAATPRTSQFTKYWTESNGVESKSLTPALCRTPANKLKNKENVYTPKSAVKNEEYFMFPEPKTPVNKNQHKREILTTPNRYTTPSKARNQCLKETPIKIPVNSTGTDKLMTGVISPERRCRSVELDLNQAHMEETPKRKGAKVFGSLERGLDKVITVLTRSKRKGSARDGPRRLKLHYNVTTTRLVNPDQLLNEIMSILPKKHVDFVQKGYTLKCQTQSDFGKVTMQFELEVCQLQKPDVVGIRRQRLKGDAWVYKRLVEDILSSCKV
Serine/threonine-protein kinase PLK4 (Homo sapiens), sequence (O00444 whole entry): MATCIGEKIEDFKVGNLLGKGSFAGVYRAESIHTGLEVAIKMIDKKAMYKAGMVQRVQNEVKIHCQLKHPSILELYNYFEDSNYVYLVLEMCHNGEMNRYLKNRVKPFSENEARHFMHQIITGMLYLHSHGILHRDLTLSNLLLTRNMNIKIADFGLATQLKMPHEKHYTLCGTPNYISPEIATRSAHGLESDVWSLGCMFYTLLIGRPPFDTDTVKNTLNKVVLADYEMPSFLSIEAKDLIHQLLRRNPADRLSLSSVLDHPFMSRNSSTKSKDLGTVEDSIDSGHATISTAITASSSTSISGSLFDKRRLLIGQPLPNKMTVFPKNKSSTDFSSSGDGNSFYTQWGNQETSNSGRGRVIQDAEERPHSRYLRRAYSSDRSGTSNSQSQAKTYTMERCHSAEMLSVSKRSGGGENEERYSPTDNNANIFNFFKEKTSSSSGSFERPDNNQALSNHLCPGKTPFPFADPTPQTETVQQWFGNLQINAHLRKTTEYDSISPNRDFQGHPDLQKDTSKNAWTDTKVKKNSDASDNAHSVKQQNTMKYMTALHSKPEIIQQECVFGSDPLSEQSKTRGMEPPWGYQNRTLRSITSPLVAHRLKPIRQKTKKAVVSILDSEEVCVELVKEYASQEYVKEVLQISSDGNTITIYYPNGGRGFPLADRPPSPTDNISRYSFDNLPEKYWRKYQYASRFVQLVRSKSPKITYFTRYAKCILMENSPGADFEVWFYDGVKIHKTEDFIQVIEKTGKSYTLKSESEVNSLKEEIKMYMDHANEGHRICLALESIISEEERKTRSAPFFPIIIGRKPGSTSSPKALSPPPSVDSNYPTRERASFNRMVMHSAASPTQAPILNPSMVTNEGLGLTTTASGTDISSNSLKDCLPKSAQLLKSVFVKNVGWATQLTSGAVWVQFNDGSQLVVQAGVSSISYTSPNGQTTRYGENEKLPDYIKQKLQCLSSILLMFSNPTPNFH
Receptor-type tyrosine-protein kinase FLT3 (Homo sapiens), sequence (P36888 whole entry): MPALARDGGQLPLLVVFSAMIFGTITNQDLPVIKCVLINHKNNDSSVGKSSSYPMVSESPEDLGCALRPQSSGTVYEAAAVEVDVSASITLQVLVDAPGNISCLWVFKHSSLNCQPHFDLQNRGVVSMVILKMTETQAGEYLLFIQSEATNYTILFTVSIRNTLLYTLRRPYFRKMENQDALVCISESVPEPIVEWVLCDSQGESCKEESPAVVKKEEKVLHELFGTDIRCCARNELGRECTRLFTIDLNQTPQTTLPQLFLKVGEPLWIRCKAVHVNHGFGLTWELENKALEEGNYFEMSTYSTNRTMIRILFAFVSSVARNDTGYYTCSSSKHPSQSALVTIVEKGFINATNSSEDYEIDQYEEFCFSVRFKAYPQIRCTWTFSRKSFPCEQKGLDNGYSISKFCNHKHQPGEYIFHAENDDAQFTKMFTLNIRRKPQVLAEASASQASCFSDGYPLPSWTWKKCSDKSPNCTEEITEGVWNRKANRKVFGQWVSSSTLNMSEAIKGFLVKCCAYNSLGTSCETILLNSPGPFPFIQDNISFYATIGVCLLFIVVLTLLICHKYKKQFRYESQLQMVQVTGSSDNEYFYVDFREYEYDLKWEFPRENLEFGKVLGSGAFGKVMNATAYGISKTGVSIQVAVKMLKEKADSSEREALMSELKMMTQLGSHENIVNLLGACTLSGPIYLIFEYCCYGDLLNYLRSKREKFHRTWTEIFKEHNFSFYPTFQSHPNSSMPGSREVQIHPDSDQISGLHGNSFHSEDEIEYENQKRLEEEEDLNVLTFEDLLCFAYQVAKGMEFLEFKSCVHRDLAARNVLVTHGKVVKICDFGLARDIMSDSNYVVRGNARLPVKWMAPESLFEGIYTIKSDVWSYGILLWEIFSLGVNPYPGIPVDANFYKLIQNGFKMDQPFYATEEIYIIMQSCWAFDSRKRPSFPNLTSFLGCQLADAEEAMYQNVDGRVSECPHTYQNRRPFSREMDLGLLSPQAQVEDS
CYP3A4, sequence (P08684 whole entry): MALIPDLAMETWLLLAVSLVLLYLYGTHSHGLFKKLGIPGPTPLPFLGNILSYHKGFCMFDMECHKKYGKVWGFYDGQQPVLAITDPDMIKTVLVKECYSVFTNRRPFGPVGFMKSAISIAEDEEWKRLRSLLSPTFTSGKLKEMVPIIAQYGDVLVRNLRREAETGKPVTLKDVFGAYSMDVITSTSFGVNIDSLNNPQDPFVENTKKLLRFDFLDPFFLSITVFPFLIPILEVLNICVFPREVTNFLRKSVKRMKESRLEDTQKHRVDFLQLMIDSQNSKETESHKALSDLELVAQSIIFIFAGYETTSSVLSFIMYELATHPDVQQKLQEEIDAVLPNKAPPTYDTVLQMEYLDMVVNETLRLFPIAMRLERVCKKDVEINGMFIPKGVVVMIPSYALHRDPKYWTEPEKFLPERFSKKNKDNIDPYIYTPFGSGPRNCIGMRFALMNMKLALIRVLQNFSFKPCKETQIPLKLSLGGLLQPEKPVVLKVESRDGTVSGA

inhibition [1]: 10% | inhibition [2]: 11% | IC50 (A549): 72300 nM | IC50 [4]: 28 nM | inhibition [5]: 102% | inhibition [8]: 22% | inhibition [9]: 100% | inhibition [10]: 0% | inhibition [11]: 0% | inhibition at 0.25 h, 10 µM (CYP2C9): 16% | IC50 (KM12 [14]): 82 nM | half-life [15]: 1.51 h | inhibition at 0.25 h, 10 µM (CYP3A4): 6.4% | CLH [16]: 42.1 µL/min/mg | inhibition [17]: 31% | inhibition [19]: 3% | remaining at 0.5 h [21]: 95.7% | IC50 (THLE-2): > 100000 nM | MRT [22]: 3.49 h
SMILES: CN1CCN(c2ccc(C(=O)Nc3n[nH]c4c3CN(Cc3cc(F)cc(F)c3)C4(C)C)cc2)CC1
Activity (KM12 [3]): 9.89% | Activity (KM12 [6]): 39.95% | Activity (KM12 [7]): 21.5% | Activity (KM12 [12]): 36.3% | Activity (KM12 [13]): 1.59% | Activity (KM12 [18]): 8.92% | Activity (KM12 [20]): 0.07%
